According to ChEMBL document CHEMBL1156469 (2007):
Activity calls are given as the source filed them. The calls are words filed in the database; no cut-off is given here.

Tests used:
[1] = biological target: Alkaline phosphatase, germ cell type (Homo sapiens) (UniProt P10696); experiment: Increase in ALP activity in human MG63 cells at 0.1 to 10 uM after 7 days; type: cell-based; settings: MG-63
[2] = Reversal of induction of BMP2 expression in mouse MC3T3-E1 cells at 1 uM by Western blot in presence of short interfering ERalpha-RNA; type: functional, cell-based
MG-63 = experiment: Increase in osteopontin mRNA levels in human MG63 cells at 1 uM after 72 hrs by RT-PCR; type: functional, cell-based
Outline: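 Cells treated with 1 μm for 72 h; osteocalcin and osteopontin mRNA by RT-PCR, 30 cycles (95/52/72 °C, 1 min each), ethidium bromide–stained agarose gels; repeated at least twice from at least two cDNA preparations.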

[3] = biological target: Proto-oncogene tyrosine-protein kinase Src (Mus musculus) (UniProt P05480); experiment: Reversal of increase in Src kinase phosphorylation in mouse MC3T3-E1 cells at 1 uM in presence of PP2; type: cell-based
Chain of Proto-oncogene tyrosine-protein kinase Src (Mus musculus) (P05480 2-535 limits assumed): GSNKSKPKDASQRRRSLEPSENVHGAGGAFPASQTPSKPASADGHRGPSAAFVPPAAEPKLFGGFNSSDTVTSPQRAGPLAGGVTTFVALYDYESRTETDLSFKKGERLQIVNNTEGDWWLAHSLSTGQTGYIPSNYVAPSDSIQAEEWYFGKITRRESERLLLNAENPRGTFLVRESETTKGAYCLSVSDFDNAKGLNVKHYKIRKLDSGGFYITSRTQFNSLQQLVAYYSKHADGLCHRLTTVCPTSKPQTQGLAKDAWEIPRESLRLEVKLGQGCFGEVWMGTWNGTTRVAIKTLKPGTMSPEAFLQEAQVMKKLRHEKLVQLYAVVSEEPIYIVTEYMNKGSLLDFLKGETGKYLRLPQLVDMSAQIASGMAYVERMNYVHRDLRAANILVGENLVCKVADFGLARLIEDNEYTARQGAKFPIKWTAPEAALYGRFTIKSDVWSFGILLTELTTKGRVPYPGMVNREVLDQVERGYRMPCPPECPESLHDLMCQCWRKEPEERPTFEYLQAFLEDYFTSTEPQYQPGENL
Outline: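 Src phosphorylation, ERα nuclear translocation and BMP-2 protein analysed by Western blot with ECL detection. Three independent experiments.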

Osteoblast [4] = experiment: Effect on insulin-like growth factor 1 gene expression in rat primary osteoblast cells assessed as expression ratio of treated to untreated control by microarray analysis; type: functional
Outline: (§1)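 Resveratrol-treated and vehicle-treated primary osteoblasts were profiled on a mouse osteogenesis-focused cDNA array (GEArray Q series) built to track gene expression during osteogenic differentiation. Each gene's signal in treated cells was expressed as a ratio to untreated control.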

[5] = biological target: Forkhead box protein O3 (Homo sapiens) (UniProt O43524); experiment: Reversal of induction of FOXO3a activity in human MDA-MB-231 cells transfected with constitutively activated Akt mutant; type: cell-based
Chain of Forkhead box protein O3 (Homo sapiens) (O43524 whole entry): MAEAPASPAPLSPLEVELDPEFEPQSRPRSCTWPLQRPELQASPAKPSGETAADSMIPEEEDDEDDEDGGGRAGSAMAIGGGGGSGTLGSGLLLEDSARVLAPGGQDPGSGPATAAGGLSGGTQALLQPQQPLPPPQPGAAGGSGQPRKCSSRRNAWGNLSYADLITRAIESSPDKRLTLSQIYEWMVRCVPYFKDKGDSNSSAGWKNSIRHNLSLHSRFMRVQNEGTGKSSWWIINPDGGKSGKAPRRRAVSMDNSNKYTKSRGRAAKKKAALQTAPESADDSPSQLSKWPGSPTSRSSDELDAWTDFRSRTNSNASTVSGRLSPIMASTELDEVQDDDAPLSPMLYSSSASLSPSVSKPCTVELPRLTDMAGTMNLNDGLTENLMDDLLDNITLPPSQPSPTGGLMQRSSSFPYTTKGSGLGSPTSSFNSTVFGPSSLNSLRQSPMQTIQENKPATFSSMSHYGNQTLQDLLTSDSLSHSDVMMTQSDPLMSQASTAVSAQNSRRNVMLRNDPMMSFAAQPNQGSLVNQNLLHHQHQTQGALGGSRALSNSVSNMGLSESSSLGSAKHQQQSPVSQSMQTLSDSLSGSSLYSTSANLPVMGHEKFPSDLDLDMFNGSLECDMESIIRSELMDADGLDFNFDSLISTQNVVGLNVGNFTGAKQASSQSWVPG

[6] = biological target: T1, Estrogen receptor (Mus musculus) (UniProt P19785); experiment: Reversal of increase in DNA-binding activity of ERalpha in nuclear extracts of mouse MC3T3-E1 cells by electrophoretic mobility shift assays in presence of ICI-182780; type: cell-based
T1 sequence (whole entry): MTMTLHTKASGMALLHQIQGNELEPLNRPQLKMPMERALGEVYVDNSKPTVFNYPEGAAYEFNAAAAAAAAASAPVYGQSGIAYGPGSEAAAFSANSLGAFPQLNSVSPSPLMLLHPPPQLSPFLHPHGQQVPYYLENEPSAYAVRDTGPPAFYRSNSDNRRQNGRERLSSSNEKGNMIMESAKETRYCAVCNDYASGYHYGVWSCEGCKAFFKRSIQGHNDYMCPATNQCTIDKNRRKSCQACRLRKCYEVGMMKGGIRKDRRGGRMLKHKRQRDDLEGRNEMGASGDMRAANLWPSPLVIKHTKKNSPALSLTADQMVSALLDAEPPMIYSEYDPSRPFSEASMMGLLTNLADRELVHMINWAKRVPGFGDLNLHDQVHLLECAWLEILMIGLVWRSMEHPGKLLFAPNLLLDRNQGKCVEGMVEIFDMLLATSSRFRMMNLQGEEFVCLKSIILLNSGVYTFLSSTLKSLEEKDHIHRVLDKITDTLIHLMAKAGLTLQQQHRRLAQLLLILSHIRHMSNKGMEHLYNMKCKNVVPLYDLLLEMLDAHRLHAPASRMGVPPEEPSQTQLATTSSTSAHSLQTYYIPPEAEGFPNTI
Outline: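 Nuclear extracts of MC3T3-E1 cells. ER-binding probe [α-32P]dCTP end-labeled, 20-min binding at room temperature, 5-fold unlabeled competitor where used. Complexes resolved on 5% nondenaturing PAGE in Tris-borate-EDTA pH 8.3, then autoradiography.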

Osteoblast [7] = experiment: Effect on procollagen 4 alpha 4 gene expression in rat primary osteoblast cells assessed as expression ratio of treated to untreated control by microarray analysis; type: functional; outline: as §1
Osteoblast [8] = experiment: Effect on vascular endothelial growth factor A gene expression in rat primary osteoblast cells assessed as expression ratio of treated to untreated control by microarray analysis; type: functional
Outline: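 GEArray Q series Mouse Osteogenesis cDNA array profiling osteogenic-differentiation genes in treated versus vehicle-treated primary osteoblasts.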

Osteoblast [9] = experiment: Inhibition of antiapoptotic activity in rat primary osteoblast cells at 1 uM after 48 hrs in presence of BMP2-specific neutralizing antibody; type: functional, cell-based
Osteoblast [10] = experiment: Inhibition of TNF-alpha-induced apoptosis in rat primary osteoblast cells after 24 hrs by flow cytometry; type: functional, cell-based
Outline: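 Cells washed in PBS, held 30 min in 0.5% Triton X-100/PBS/0.05% RNase A, then propidium iodide (50 μg/ml) added and kept on ice 15–30 min. Apoptosis is the hypodiploid fraction below the G0/G1 peak, by flow cytometry. Run in triplicate and repeated on three occasions.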

Osteoblast [11] = experiment: Increase in proliferation of rat primary osteoblast cells at 0.1 to 10 uM after 24 hr by flow cytometry; type: functional, cell-based
T47D = experiment: Antiproliferative activity against human T47D cells at 1 uM by flow cytometry; type: functional, cell-based
Outline: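 Proliferation was measured by DNA flow cytometry. Incubations were run in triplicate across three separate experiments, and values are means ± S.D.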

[12] = Reversal of induction of BMP2 expression in mouse MC3T3-E1 cells at 1 uM by Western blot in presence of ICI-182780; type: functional, cell-based
MC3T3-E1 = experiment: Increase in BMP2 expression in mouse MC3T3-E1 cells expressing pBMP2delta1 mutant at 1 uM after 4 hrs by luciferase method relative to control; type: functional, cell-based
Outline: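 MC3T3-E1 cells transfected with BMP-2 promoter–luciferase constructs (full promoter or deletions), treated with 1 μm or vehicle for 4 h; Dual-Luciferase assay; means ± S.D.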

[13] = biological target: T2, Alkaline phosphatase (Mus musculus) (UniProt Q9EQ79); experiment: Inhibition of induction of ALP activity in mouse MC3T3-E1 cells at 1 uM after 48 hrs in presence of noggin; type: cell-based
T2 sequence (whole entry): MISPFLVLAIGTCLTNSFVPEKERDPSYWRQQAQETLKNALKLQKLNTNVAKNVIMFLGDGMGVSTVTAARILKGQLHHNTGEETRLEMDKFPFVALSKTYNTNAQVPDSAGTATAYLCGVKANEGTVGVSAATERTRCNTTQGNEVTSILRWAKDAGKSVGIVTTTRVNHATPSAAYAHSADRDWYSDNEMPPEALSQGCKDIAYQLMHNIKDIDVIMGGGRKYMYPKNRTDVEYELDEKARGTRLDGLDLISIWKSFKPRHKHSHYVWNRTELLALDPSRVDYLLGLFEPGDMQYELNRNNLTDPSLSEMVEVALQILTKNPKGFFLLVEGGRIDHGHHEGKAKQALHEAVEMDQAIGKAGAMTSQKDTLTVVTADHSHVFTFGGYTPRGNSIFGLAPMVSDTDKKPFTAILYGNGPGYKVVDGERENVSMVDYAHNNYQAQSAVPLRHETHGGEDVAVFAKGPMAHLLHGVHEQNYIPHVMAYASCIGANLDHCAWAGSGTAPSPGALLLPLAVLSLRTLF

Chain of Alkaline phosphatase, germ cell type (Homo sapiens) (P10696 20-503 limits assumed): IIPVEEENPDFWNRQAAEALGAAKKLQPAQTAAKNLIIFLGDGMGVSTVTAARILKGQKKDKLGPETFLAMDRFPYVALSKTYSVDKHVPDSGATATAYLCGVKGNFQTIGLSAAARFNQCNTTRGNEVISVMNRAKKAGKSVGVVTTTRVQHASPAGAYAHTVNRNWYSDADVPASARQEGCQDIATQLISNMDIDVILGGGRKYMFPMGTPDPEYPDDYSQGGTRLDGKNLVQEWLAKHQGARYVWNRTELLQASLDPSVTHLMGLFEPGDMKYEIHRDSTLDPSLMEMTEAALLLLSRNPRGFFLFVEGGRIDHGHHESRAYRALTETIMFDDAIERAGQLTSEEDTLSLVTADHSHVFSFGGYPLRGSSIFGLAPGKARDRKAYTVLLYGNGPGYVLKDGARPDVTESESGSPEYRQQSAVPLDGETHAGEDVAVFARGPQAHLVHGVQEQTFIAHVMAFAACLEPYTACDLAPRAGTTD

With `Oc1ccc(/C=C/c2cc(O)cc(O)c2)cc1` [RESVERATROL] the Activity [1] was “Active”, the Activity [2] was “Active” and the Activity (MG-63) was “Active”. The Activity [3] was “Active”, the Ratio (Osteoblast [4]) was 4.54 and the Activity [5] was “Active”. The Activity [6] was “Active”, the Ratio (Osteoblast [7]) was 4.98 and the Ratio (Osteoblast [8]) was 0.44. For the same compound, the Activity (Osteoblast [9]) was “Active”, the Activity (Osteoblast [10]) was “Active” and the Activity (Osteoblast [11]) was “Active”. For the same compound, the Activity (T47D) was “Active”, the Activity [12] was “Active” and the Activity (MC3T3-E1) was “Active”. For the same compound, the Activity [13] was “Active”.
